“Also recorded” adds a separate entry of the source. Where two headings read alike, the source gives them in different places.
Assays:
P-gp [1] = details: caco-2 cells; cited from earlier work
P-gp [2] = details: long-term exposure (60 days); rat brain microvascular endothelial cells in vitro; cited from earlier work
[3] = tested on: breast cancer resistance protein (BCRP); details: colo-320 and MCF7 cells; cited from earlier work
[4] = Safety of MC111 administration to rats; format: in vivo; details: 6 mg/kg dose
[5] = rat, in vivo, 4.5 mg/kg
P-gp [6] = details: colo-320 cells; cited from earlier work
P-gp [7] = details: SW480 human colon adenocarcinoma cells; cited from earlier work
P-glycoprotein (P-gp) [8] = tested on: P-glycoprotein (P-gp); set-up: species or system Wistar rats; details: rat, in vivo
P-glycoprotein (P-gp) [9] = experiment: Western blot of P-gp expression in whole-brain tissue; format: in vivo, Wistar rats; details: MC111 4.5 or 6 mg/kg, 24 h
[10] = tested on: pregnane X receptor (PXR); experiment: Western blot of PXR expression in whole-brain tissue; format: in vivo, Wistar rats
In short: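 Male Wistar rats (RjHan:WI) got a single i.v. tail-vein dose of 4.5 or 6 mg/kg (n = 6 each) or vehicle (n = 6) under isoflurane, 24 h before scanning. The vehicle was 5% DMSO, 10% PEG 300 and 85% water. Whole-brain tissue was extracted in cold RIPA with protease inhibitors (~10:1 v/w). Semidry transfer to PVDF ran 2 h; blocking was 1 h in 3% BSA/TBST. PXR was normalised to histone H3, and group means to control.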

P-gp [11] = details: isolated brain capillaries in vitro; cited from earlier work
P-gp [12] = details: enriched diet; mice models of AD; cited from earlier work
P-gp [13] = details: transgenic mouse model of human AD; treatment for 7 days; cited from earlier work

Structure (SMILES): COc1cc2c(c(OC)c1OC)-c1ccc(OC)c(=O)cc1[C@@H](NC(C)=O)CC2 [colchicine]
- P-gp expression (P-gp [1]): increased
- P-gp function (P-gp [1]): without increasing

Structure (SMILES): O=C1NC(=O)C(c2ccccc2)(c2ccccc2)N1 [phenytoin]
- P-gp expression levels and P-gp function (P-gp [2]): increased

Structure (SMILES): Oc1ccc(-c2ccc(CN3CCN(C4CCCCC4)CC3)cc2)cc1 [MC111, 4′-((4-cyclohexylpiperazin-1-yl)methyl)-[1,1′-biphenyl]-4-ol]
- BCRP function and expression [3]: activates
- safety of administration [4]: safely administered
- Ke vs control group [5]: no significant differences
- [3H]verapamil efflux (P-gp function) (P-gp [6]): increase
- P-gp expression (P-gp [7]): increases
- SUV–TAC of the whole brain, differences among the groups (P-glycoprotein (P-gp) [8]): did not find any significant differences
- decrease of whole-brain K1 compared to the low-dose group (P-glycoprotein (P-gp) [8]): 29%
- SUV40–60 min of the whole brain (P-glycoprotein (P-gp) [8]; 4.5 mg/kg): 0.45 ± 0.02
- decrease of VT and K1 values compared to the control group (P-glycoprotein (P-gp) [8]; 4.5 mg/kg): not statistically significant
- decrease of whole-brain K1 compared to controls (P-glycoprotein (P-gp) [8]; 4.5 mg/kg): 7%
- decrease of whole-brain VT compared to controls (P-glycoprotein (P-gp) [8]; 4.5 mg/kg): 6%
- K1 and VT values compared to the control group (P-glycoprotein (P-gp) [8]; 6 mg/kg): significant reduction
- decrease of whole-brain K1 compared to controls (P-glycoprotein (P-gp) [8]; 6 mg/kg): 34%
- P-gp expression, treated vs control (P-glycoprotein (P-gp) [9]): did not detect changes; also recorded: no significant differences
- PXR expression levels, treated vs control [10]: did not detect any increase
- PXR expression levels ([10]; high-dose group, MC111 6 mg/kg): tendency to lower levels

Structure (SMILES): CO[C@H]1/C=C/O[C@@]2(C)Oc3c(C)c(O)c4c(O)c(c(/C=N/N5CCN(C)CC5)c(O)c4c3C2=O)NC(=O)/C(C)=C\C=C\[C@H](C)[C@H](O)[C@@H](C)[C@@H](O)[C@@H](C)[C@H](OC(C)=O)[C@@H]1C [rifampin]
- P-gp expression and function (P-gp [11]): increase

Structure (SMILES): C=C1/C(=C\C=C2/CCC[C@]3(C)[C@@H]([C@H](C)CCCC(C)(C)O)CC[C@@H]23)C[C@@H](O)C[C@@H]1O [1,25-Dihydroxyvitamin D3]
- Aβ deposition (P-gp [12]): reduced
- P-gp function (P-gp [12]): induced

Structure (SMILES): NC(=O)N1c2ccccc2C=Cc2ccccc21 [carbamazepine]
- P-gp expression levels and P-gp function (P-gp [2]): increased

Structure (SMILES): CCC1(c2ccccc2)C(=O)NC(=O)NC1=O [phenobarbital]
- P-gp expression levels and P-gp function (P-gp [2]): increased

Structure (SMILES): CC(C)=CCC[C@]1(C)[C@@H](CC=C(C)C)C[C@@]2(CC=C(C)C)C(=O)[C@]1(C(=O)C(C)C)C(=O)C(CC=C(C)C)=C2O [hyperforin]
- P-gp expression and function (P-gp [11]): increase

Structure (SMILES): CCCC(CCC)C(=O)O [valproic acid]
- P-gp expression levels and P-gp function (P-gp [2]): increased

Structure (SMILES): CC(=O)[C@H]1[C@H](C#N)C[C@H]2[C@@H]3CC=C4C[C@@H](O)CC[C@]4(C)[C@H]3CC[C@@]21C [pregnenolone-16α-carbonitrile]
- P-gp function (P-gp [13]): restored

Source: PMC8383301 (Molecular Pharmaceutics, 2021)
